Consider 19 molecules from ChEMBL document CHEMBL1129589, “Anti-inflammatory 17beta-thioalkyl-16alpha,17alpha-ketal and -acetal androstanes: a new class of airway selective steroids for the treatment of asthma” (J Med Chem, 1996).

The subject of assay [1] is Rattus norvegicus. Description: In vivo suppression of thymus weight by 30% following i.t. administration. Type of assay: functional. To be noted: inhaled or nasal. The essentials:
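Male Sprague-Dawley rats (~350 g, six per group) dosed intratracheally under halothane anesthesia at 0 and 24 h. Vehicle: 1% carboxymethyl cellulose/0.2% Tween 80 suspension, sonicated. First dose given with saline, second with Sephadex G200 (final 5 mg/mL). Rats killed at 48 h; lungs and thymus weighed. Doses reducing Sephadex-induced edema and thymus weight by 30% calculated.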

For another assay, the target named is T1, Glucocorticoid receptor (Rattus norvegicus, UniProt P06536).
T1 sequence (P06536 whole entry): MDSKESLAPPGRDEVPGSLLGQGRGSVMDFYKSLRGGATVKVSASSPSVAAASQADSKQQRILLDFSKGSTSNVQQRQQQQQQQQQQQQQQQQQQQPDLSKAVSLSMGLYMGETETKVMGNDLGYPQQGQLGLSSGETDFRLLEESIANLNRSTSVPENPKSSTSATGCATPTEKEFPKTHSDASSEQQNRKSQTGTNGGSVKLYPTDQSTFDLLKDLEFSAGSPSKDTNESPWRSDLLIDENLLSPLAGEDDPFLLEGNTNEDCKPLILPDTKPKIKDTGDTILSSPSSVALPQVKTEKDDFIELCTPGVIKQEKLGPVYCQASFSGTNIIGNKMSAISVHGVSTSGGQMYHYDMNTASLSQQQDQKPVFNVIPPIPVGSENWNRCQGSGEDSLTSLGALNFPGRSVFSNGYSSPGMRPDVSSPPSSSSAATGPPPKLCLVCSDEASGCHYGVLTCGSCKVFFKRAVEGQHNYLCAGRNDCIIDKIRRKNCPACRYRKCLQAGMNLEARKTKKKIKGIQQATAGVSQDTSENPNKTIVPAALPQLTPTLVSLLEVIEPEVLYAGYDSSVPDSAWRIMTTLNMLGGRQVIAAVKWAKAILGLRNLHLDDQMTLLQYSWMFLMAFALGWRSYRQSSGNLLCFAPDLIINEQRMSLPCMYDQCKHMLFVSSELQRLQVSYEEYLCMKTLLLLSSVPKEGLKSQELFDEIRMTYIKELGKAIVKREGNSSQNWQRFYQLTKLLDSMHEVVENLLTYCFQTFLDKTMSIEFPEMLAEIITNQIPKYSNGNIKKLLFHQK
Nature of the assay: Steroid binding against the rat thymus glucocorticoid receptor.

A further assay deals with H35. Description: Induction of tyrosine aminotransferase activity in cultured rat liver H4IIE cells. Type of assay: functional. The following applies: read-out: ED50 (the source's name). The gist of the method:
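Confluent H4IIE rat hepatoma cells (4-day culture) incubated overnight with steroid at 0-100 nM, in triplicate wells. Lysate equilibrated at 37 °C with α-ketoglutarate and pyridoxal phosphate in phosphate buffer, pH 7.3.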

Assay [2] has as its system Rattus norvegicus. Nature of the assay: In vivo inhibition of Rat lung edema following i.t. administration. In kind it is functional. To be noted: inhaled or nasal.
Assay [3] deals with Rattus norvegicus. Description: Selectivity ratio of Topical vs Systemic routes of administration. In kind it is functional. The essentials:
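Male Sprague-Dawley rats (about 350 g, six per group) received the steroid intratracheally under halothane. It was suspended in 1% carboxymethyl cellulose/0.2% Tween 80 and given at 0 h with saline and at 24 h with Sephadex G200 (final 5 mg/mL). At 48 h, lungs and thymus were weighed. The ratio compares doses giving 30% reduction of lung edema and of thymus weight in the same animals.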

The test system of assay [4] is Rattus norvegicus. Nature of the assay: Selectivity ratio of Topical vs Systemic routes of administration. In kind it is functional. The essentials:
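Male Sprague-Dawley rats (about 350 g, six per group) were dosed intratracheally under halothane at 0 and 24 h, as a sonicated suspension in 1% carboxymethyl cellulose/0.2% Tween 80. The first dose was given with saline, the second with Sephadex G200 (final 5 mg/mL). Lungs and thymus were weighed at 48 h. The ratio compares doses reducing edema and thymus weight by 30%, both measured in the same animals.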

`CCC[C@@H]1O[C@@H]2CC3C4CCC5=CC(=O)C=C[C@]5(C)[C@@]4(F)[C@@H](O)C[C@]3(C)[C@]2(SCC)O1` (stereo partly drawn): the figures for the ED50 in the assay with Rattus norvegicus [1] and in the assay on Rattus norvegicus [2] were 7 mg/kg and above 3 mg/kg, respectively. The IC50 (in general, the concentration that inhibits the measured activity by half) at Glucocorticoid receptor is 3.3 nM. Moreover, the EC50 in the assay on H35 was found to be 1.5 nM. In addition, in the assay with Rattus norvegicus [3], the Selectivity is above 0.43.

Take `CCC[C@@H]1O[C@@H]2CC3C4C[C@H](F)C5=CC(=O)C=C[C@]5(C)[C@@]4(F)[C@@H](O)C[C@]3(C)[C@]2(SCF)O1` (stereo partly drawn): the median effective dose (ED50) (commonly the dose that gives a 50% effect, or the effect in half of the subjects) in the assay on Rattus norvegicus [1] turned out to be 4.6 mg/kg; with Rattus norvegicus [2], 0.3 mg/kg. Moreover, the IC50 on Glucocorticoid receptor was determined as 2.2 nM. The EC50 with H35 turned out to be 0.3 nM. Also, the Selectivity with Rattus norvegicus [3] is 0.065.

In the case of `CS[C@@]12OC(C)(C)O[C@@H]1CC1C3C[C@H](F)C4=CC(=O)C=C[C@]4(C)[C@@]3(F)[C@@H](O)C[C@@]12C` (stereo partly drawn), the ED50 in the assay with Rattus norvegicus [1] stood at 3.2 mg/kg; with Rattus norvegicus [2], 1.3 mg/kg. Further, the IC50 on Glucocorticoid receptor came out at 2.2 nM. For the same molecule, the EC50 with H35 came out at 0.2 nM. The Selectivity in the assay with Rattus norvegicus [3] came to 0.4.

On to `CCC[C@@H]1O[C@@H]2CC3C4CCC5=CC(=O)C=C[C@]5(C)[C@@]4(F)[C@@H](O)C[C@]3(C)[C@]2(Sc2ccccn2)O1` (stereo partly drawn), for which the ED50 with Rattus norvegicus [1] and in the assay with Rattus norvegicus [2] was above 3 mg/kg each time. The IC50 on Glucocorticoid receptor worked out at 12 nM. The EC50 in the assay with H35 was above 100 nM.

As to `CCC[C@@H]1O[C@@H]2CC3C4CCC5=CC(=O)C=C[C@]5(C)[C@@]4(F)[C@@H](O)C[C@]3(C)[C@]2(SC(C)C)O1` (stereo partly drawn), the ED50 with Rattus norvegicus [1] and with Rattus norvegicus [2] was above 3 mg/kg each time. At Glucocorticoid receptor, this molecule came in with an IC50 of 5.5 nM. The EC50 in the assay on H35 is 7 nM.

For the molecule `CCS[C@]1(SC)CC[C@H]2[C@@H]3CCC4=CC(=O)C=C[C@]4(C)[C@@]3(F)[C@@H](O)C[C@@]21C`, the ED50 with Rattus norvegicus [1] came to 1.1 mg/kg; in the assay on Rattus norvegicus [2] it was 2.1 mg/kg. In addition, the IC50 at Glucocorticoid receptor was found to be 2.3 nM. The EC50 in the assay with H35 came out at 2 nM. Further, the Selectivity in the assay on Rattus norvegicus [3] was found to be 1.91.

In the case of `CC1(C)O[C@@H]2C[C@H]3[C@@H]4C[C@H](F)C5=CC(=O)C=C[C@]5(C)[C@@]4(F)[C@@H](O)C[C@]3(C)[C@]2(SCF)O1`, the ED50 amounted to 1.9 mg/kg in the assay on Rattus norvegicus [1] and 0.07 mg/kg in the assay on Rattus norvegicus [2]. At Glucocorticoid receptor, this molecule came in with a half-maximal inhibitory concentration (IC50) of 4.3 nM. Further, the EC50 in the assay on H35 amounted to 1 nM. Also, the Selectivity in the assay with Rattus norvegicus [3] was found to be 0.037.

Take `CC=C[C@@H]1O[C@@H]2C[C@H]3[C@@H]4CCC5=CC(=O)C=C[C@]5(C)[C@@]4(F)[C@@H](O)C[C@]3(C)[C@]2(SC)O1`: the median effective dose (ED50) in the assay with Rattus norvegicus [1] was 1.1 mg/kg; with Rattus norvegicus [2], above 3 mg/kg. Further, the IC50 on Glucocorticoid receptor amounted to 1.8 nM. Moreover, the EC50 in the assay on H35 is 1.1 nM. Moreover, the Selectivity in the assay with Rattus norvegicus [3] is above 2.73.

For `CC1(C)O[C@@H]2C[C@H]3[C@@H]4CCC5=CC(=O)C=C[C@]5(C)[C@@]4(F)[C@@H](O)C[C@]3(C)[C@]2(S(C)(=O)=O)O1`, the ED50 with Rattus norvegicus [1] was determined as 1.4 mg/kg; in the assay with Rattus norvegicus [2], 2.2 mg/kg. For the same molecule, the IC50 on Glucocorticoid receptor came to 5.3 nM. Besides, in the assay on H35, the EC50 was 13 nM. For the same molecule, the Selectivity in the assay on Rattus norvegicus [3] came out at 1.57.

Take `CCC[C@@H]1O[C@@H]2CC3C4C[C@H](F)C5=CC(=O)C=C[C@]5(C)[C@@]4(F)[C@@H](O)C[C@]3(C)[C@]2(SC)O1` (stereo partly drawn): the ED50 is 0.54 mg/kg with Rattus norvegicus [1] and 0.11 mg/kg in the assay on Rattus norvegicus [2]. Further, the IC50 at Glucocorticoid receptor is 2.4 nM. The EC50 in the assay with H35 is 0.4 nM. The Selectivity with Rattus norvegicus [3] amounted to 0.2.

For the molecule `CCC[C@@H]1O[C@@H]2CC3C4CCC5=CC(=O)C=C[C@]5(C)[C@@]4(F)[C@@H](O)C[C@]3(C)[C@]2(SC)O1` (stereo partly drawn), the ED50 is 1.8 mg/kg with Rattus norvegicus [1] and above 1 mg/kg in the assay with Rattus norvegicus [2]. This molecule registered an IC50 on Glucocorticoid receptor of 1.7 nM. The EC50 in the assay on H35 was 1.7 nM. The Selectivity in the assay on Rattus norvegicus [3] is reported as above 0.56.

Turning to `CCC[C@@H]1O[C@@H]2CC3C4CCC5=CC(=O)C=C[C@]5(C)[C@@]4(F)[C@@H](O)C[C@]3(C)[C@]2(SCF)O1` (stereo partly drawn), the ED50 with Rattus norvegicus [1] is 4 mg/kg; in the assay with Rattus norvegicus [2], above 3 mg/kg. Also, on Glucocorticoid receptor, the IC50 is 3.3 nM. Also, the EC50 in the assay with H35 was determined as 1.2 nM. In addition, the Selectivity in the assay with Rattus norvegicus [3] is on record as above 0.75.

As for `CCC[C@@H]1O[C@@H]2CC3C4C[C@H](F)C5=CC(=O)CC[C@]5(C)[C@@]4(F)[C@@H](O)C[C@]3(C)[C@]2(SC)O1` (stereo partly drawn), the ED50 in the assay with Rattus norvegicus [1] was found to be 1 mg/kg; in the assay with Rattus norvegicus [2] it was 0.06 mg/kg. At Glucocorticoid receptor, this molecule yielded an IC50 of 2.2 nM. Further, the EC50 with H35 was 0.3 nM. For the same molecule, the Selectivity in the assay with Rattus norvegicus [3] was 0.06.

With `CCC[C@@H]1O[C@@H]2CC3C4CCC5=CC(=O)CC[C@]5(C)[C@@]4(F)[C@@H](O)C[C@]3(C)[C@]2(SC)O1` (stereo partly drawn), the ED50 was 5.2 mg/kg in the assay with Rattus norvegicus [1] and 3.6 mg/kg in the assay on Rattus norvegicus [2]. Moreover, the EC50 in the assay on H35 came out at 0.7 nM.

For `CS[C@@]12OC(C)(C)O[C@@H]1CC1C3CCC4=CC(=O)C=C[C@]4(C)[C@@]3(F)[C@@H](O)C[C@@]12C` (stereo partly drawn), the ED50 came to 0.9 mg/kg in the assay with Rattus norvegicus [1] and 0.3 mg/kg with Rattus norvegicus [2]. This molecule showed an IC50 at Glucocorticoid receptor of 1.6 nM. Besides, the EC50 in the assay with H35 worked out at 0.2 nM. In the assay on Rattus norvegicus [3], the Selectivity worked out at 0.33.

Take `CC1(C)O[C@@H]2CC3C4CCC5=CC(=O)C=C[C@]5(C)[C@@]4(F)[C@@H](O)C[C@]3(C)[C@]2(Sc2ccccn2)O1` (stereo partly drawn): the ED50 in the assay with Rattus norvegicus [1] and in the assay with Rattus norvegicus [2] was above 3 mg/kg throughout. Also, the IC50 at Glucocorticoid receptor was found to be 22 nM. Further, the EC50 in the assay with H35 worked out at 50 nM.

As for `CCC[C@@H]1O[C@@H]2CC3C4CCC5=CC(=O)C=C[C@]5(C)[C@@]4(F)[C@@H](O)C[C@]3(C)[C@]2([S+](C)[O-])O1` (stereo partly drawn), the figures for the ED50 with Rattus norvegicus [1] and in the assay with Rattus norvegicus [2] were 3 mg/kg and above 3 mg/kg, respectively. In addition, the IC50 at Glucocorticoid receptor is 3.2 nM. Further, the EC50 in the assay with H35 was 23 nM. Further, the Selectivity with Rattus norvegicus [4] was above 1.

In the case of `CCC(=O)O[C@]1(C(=O)SCF)C(C)C[C@H]2[C@@H]3C[C@H](F)C4=CC(=O)C=C[C@]4(C)[C@@]3(F)[C@@H](O)C[C@@]21C` (single isomer, unassigned) [FLUTICASONE PROPIONATE], the results for the ED50 in the assay on Rattus norvegicus [1] and in the assay on Rattus norvegicus [2] were 0.47 mg/kg and 0.05 mg/kg, respectively. Further, in the assay on H35, the EC50 came to 0.1 nM.

For the molecule `CCCC1O[C@@H]2C[C@H]3[C@@H]4CCC5=CC(=O)C=C[C@]5(C)[C@H]4[C@@H](O)C[C@]3(C)[C@]2(C(=O)CO)O1` (stereo partly drawn) [BUDESONIDE], the ED50 in the assay with Rattus norvegicus [1] was determined as 0.96 mg/kg; with Rattus norvegicus [2], 0.39 mg/kg. Also, the IC50 at Glucocorticoid receptor worked out at 2.9 nM. In addition, the EC50 in the assay with H35 was determined as 0.2 nM. In addition, the Selectivity in the assay on Rattus norvegicus [3] worked out at 0.4.
